# Experimental data as given in ChEMBL document CHEMBL1121513, “Separation of potent central and renal dopamine agonist activity in substituted 6-chloro-2,3,4,5-tetrahydro-7,8-dihydroxy-1-phenyl-1H-3-benzazepines” (J Med Chem, 1980).
# What was measured:
# [1] = species on record: Rattus norvegicus; assay: Central dopaminergic activity was determined by testing compound for dopamine agonist activity mediated by adenylase cyclase in rat; type: functional, organism-based
# [2] = test system: Canis familiaris; assay: Effective Dose (ED15) required to decrease renal vascular resistance by 15% in anesthetized dogs administered intravenously; d = increase in renal resistance were seen; type: functional, organism-based; details: Canis lupus familiaris
# How it was run: (§1)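 Anesthetized dogs were surgically prepared for electromagnetic measurement of renal and iliac artery blood flow, carotid blood pressure, and ECG-triggered cardiometer heart rate. Drug was infused into an antecubital vein at cumulative, usually threefold increasing doses, 5 min per level. Renal vascular resistance was calculated as mean arterial pressure divided by mean blood flow, with a […] change needed for significance.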
# [3] = species on record: Canis familiaris; assay: Potency was expressed as the average maximum cumulative dose required to decrease renal vascular resistance by 15%; type: functional, Canis lupus familiaris; how it was run: as §1
# [4] = test system: Rattus norvegicus; assay: Central dopaminergic activity was determined by testing compound for its ability to produce contralateral rotation in lesioned rat after intracerebrally administration; type: functional
# [5] = test system: Rattus norvegicus; assay: Central dopaminergic activity was determined by testing compound for its ability to produce contralateral rotation in lesioned rat after ip administration; type: functional
# [6] = test system: Canis familiaris; assay: Effective Dose (ED15) required to decrease renal vascular resistance by 15% in anesthetized dogs administered intravenously; type: functional; details: Canis lupus familiaris, iv; how it was run: as §1
# [7] = Renal vasodilator activity was measured between ED30, measure in iliac vascular resistance (IVR) test, and ED15 RVR; type: functional
# How it was run: (§2)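 In anesthetized dogs with electromagnetic renal and iliac blood-flow probes, carotid pressure and ECG-triggered heart rate, drug was given as cumulative iv infusions rising about threefold every 5 min. Resistance was pressure divided by flow. Each ratio divides the dose giving a 30% IVR change, a 20% MABP rise or a 20% HR change by the RVR ED15.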
# [8] = Renal vasodilator activity was measured between ED20, measure of mean arterial blood pressure (MABP) test, and ED15 RVR.; type: functional; how it was run: as §2
# [9] = Renal vasodilator activity was measured between ED20, heart rate (HR) test, and ED15 RVR.; type: functional; how it was run: as §2
EC50 [1] [nM],SMILES,ED15 [2],Average max [3] [%],RD500 [4] [µg/rat],RD500 [5] [µg/kg],ED15 [6] [µg/kg],Selectivity ratio [7],Selectivity ratio [8],Selectivity ratio [9]
500,Oc1ccc(C2CNCCc3cc(O)c(O)cc32)cc1 (configuration not stated),Significant increases,–,–,–,–,–,–,–
18,Oc1ccc(C2CNCCc3c2cc(O)c(O)c3Cl)cc1 (configuration not stated) [FENOLDOPAM],–,59,0.5,10000,0.3,> 6070,>6072,>6072
80,Oc1cc2c(cc1O)C(c1ccccc1)CNCC2 (configuration not stated) [SKF-38393],–,19,0.18,700,31,15,10,–

# Continued, compound first:
SMILES,EC50 [1] [nM],ED15 [2],Average max [3] [%],RD500 [4] [µg/rat],RD500 [5] [µg/kg],ED15 [6] [µg/kg],Selectivity ratio [7],Selectivity ratio [8],Selectivity ratio [9]
Oc1cc2c(c(Cl)c1O)CCNCC2c1ccccc1 (configuration not stated),–,–,39,0.22,300,3.5,–,–,–
NCCc1ccc(O)c(O)c1 [DOPAMINE],3500,–,36,–,–,2.7,56,113,141
